One series has as its system Vero. Kind of series: Cytotoxicity against African green monkey Vero cells measured after 72 hrs by MTT assay. Type of series: cell-based. As to conditions: Chlorocebus sabaeus. The method in brief:
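Log-phase Vero cells (0.8 × 10^4/well) in RPMI-1640 + 10% heat-inactivated FBS at 37 °C, 5% CO2 were exposed 72 h to serial dilutions (10.0–200.0 µM; stocks in DMSO). MTT was then added for 4 h and absorbance read. Quadruplicates, three experiments; IC50 by nonlinear regression.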
In general terms: Tetrazolium assays rely on reduction of a dye to a coloured formazan, in cell work by metabolically active cells.

Series [1] relates to Trypanosoma cruzi. Nature of the series: Antitrypanosomal activity against Trypanosoma cruzi TINF/CH/1956/Tulahuen;DTU 6 epimastigotes measured after 72 hrs by Neubauer hemocytometer. Type of series: functional, organism-based. The following applies: TINF/CH/1956/Tulahuen;DTU 6, 72 h.
The subject of series [2] is Trypanosoma cruzi. Nature of the series: Antitrypanosomal activity against Trypanosoma cruzi MHOM/Pe/2011/Arequipa;DTU 5 epimastigotes measured after 72 hrs by Neubauer hemocytometer. Type of series: functional, organism-based. The following applies: MHOM/Pe/2011/Arequipa;DTU 5, 72 h.
For series [3], the system named is Trypanosoma cruzi. Kind of series: Antitrypanosomal activity against Trypanosoma cruzi IRHOD/CO/2008/SN3;DTU 1 epimastigotes measured after 72 hrs by Neubauer hemocytometer. As to conditions: IRHOD/CO/2008/SN3;DTU 1, 72 h. Type of series: functional, organism-based.
Series [4] can be described thus: Selectivity index, ratio of IC50 for African green monkey Vero cells to IC50 for Trypanosoma cruzi MHOM/Pe/2011/Arequipa;DTU 5. The series is classed as toxicity. As to conditions: read-out: Selectivity Index. The procedure, abridged: (§1)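 SI = Vero IC50 / epimastigote IC50. Vero cells were grown in RPMI-1640 with 10% FBS, seeded at 0.8 × 10^4 cells/well, exposed to 10.0–200.0 µM for 72 h, then given MTT for 4 h. Epimastigotes were grown in MTL with 10% FBS at 28 °C, 5 × 10^5/mL, exposed to 6.3–50 µM for 48 h, then resazurin for 24 h (570/600 nm). IC50s came from nonlinear regression.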

The nature of series [5]: Selectivity index, ratio of IC50 for African green monkey Vero cells to IC50 for Trypanosoma cruzi IRHOD/CO/2008/SN3;DTU 1. Type of series: toxicity. As to conditions: read-out: Selectivity Index. The procedure, abridged:
as §1

Series [6] can be described thus: Selectivity index, ratio of IC50 for African green monkey Vero cells to IC50 for Trypanosoma cruzi TINF/CH/1956/Tulahuen;DTU 6. Type of series: toxicity. The following applies: read-out: Selectivity Index. The procedure, abridged: as §1
Series [7] relates to Trypanosoma cruzi. Nature of the series: Antitrypanosomal activity against Trypanosoma cruzi MHOM/Pe/2011/Arequipa;DTU 5 amastigote forms measured after 72 hrs by Giemsa staining based assay. The series is classed as functional, organism-based. The following applies: MHOM/Pe/2011/Arequipa;DTU 5, 72 h. The procedure, abridged:
(§2)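 Vero cells (1 × 10^4/well, on coverslips) left to adhere 24 h at 37 °C, 5% CO2, then infected with trypomastigotes at MOI 10:1 for 24 h. Free parasites were removed by three PBS washes. Compounds at 3.1, 6.25, 12.5, 25 and 50 µM were incubated 72 h, and amastigotes were counted after Giemsa staining. Triplicates, two separate experiments; IC50 by nonlinear regression.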

The subject of series [8] is Trypanosoma cruzi. Nature of the series: Antitrypanosomal activity against bloodstream trypomastigote stage of Trypanosoma cruzi MHOM/Pe/2011/Arequipa; DTU 5 isolated from parasite infected BALB/c Albino mouse cardiac cells after 24 hrs by Neubauer chamber based cell counting method. Type of series: functional, organism-based. As to conditions: DTU 5, 24 h. The procedure, abridged:
(§3)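 Bloodstream trypomastigotes were taken by cardiac puncture from infected BALB/c mice and diluted in RPMI + 10% heat-inactivated FBS. At 2 × 10^6/mL they were exposed to 3.1–50.0 µM (lower where needed) for 24 h at 37 °C, 5% CO2, and counted in a Neubauer chamber. Triplicates, at least three experiments; IC50 by nonlinear regression.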

Series [9] deals with Trypanosoma cruzi. Nature of the series: Antitrypanosomal activity against Trypanosoma cruzi IRHOD/CO/2008/SN3;DTU 1 amastigote forms measured after 72 hrs by Giemsa staining based assay. Type of series: functional, organism-based. As to conditions: IRHOD/CO/2008/SN3;DTU 1, 72 h. The method in brief:
as §2

Series [10] concerns Trypanosoma cruzi. Kind of series: Antitrypanosomal activity against bloodstream trypomastigote stage of Trypanosoma cruzi IRHOD/CO/2008/SN3;DTU 1 isolated from parasite infected BALB/c Albino mouse cardiac cells after 24 hrs by Neubauer chamber based cell counting method. Type of series: functional, organism-based. As to conditions: IRHOD/CO/2008/SN3;DTU 1, 24 h. The procedure, abridged:
as §3

Series [11] concerns Trypanosoma cruzi. Nature of the series: Antitrypanosomal activity against Trypanosoma cruzi TINF/CH/1956/Tulahuen;DTU 6 amastigote forms measured after 72 hrs by Giemsa staining based assay. As to conditions: TINF/CH/1956/Tulahuen;DTU 6, 72 h. The series is classed as functional, organism-based. The procedure, abridged: as §2
Series [12] concerns Trypanosoma cruzi. Kind of series: Trypanocidal activity against Trypanosoma cruzi trypomastigote form infected in African green monkey Vero cells assessed as ratio of infected cells at 50 uM measured after 72 hrs by Giemsa staining based assay relative to control. The series is classed as functional. The procedure, abridged: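 Vero cells (1 × 10^4/well, on coverslips) were infected with trypomastigotes at MOI 10:1 for 24 h and washed three times with PBS. They were treated at 3.1, 6.25, 12.5, 25 and 50 µM for 72 h at 37 °C in 5% CO2. Infected cells were counted after Giemsa staining. Triplicates, two separate determinations.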

Series [13] in a line: Selectivity index, ratio of IC50 for African green monkey Vero cells to IC50 for Trypanosoma cruzi MHOM/Pe/2011/Arequipa; DTU 5 amastigote forms. The series is classed as toxicity. The following applies: read-out: Selectivity Index. The procedure, abridged:
(§4)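 Vero cells (1 × 10^4/well) were infected with trypomastigotes at MOI 10:1 for 24 h and washed with PBS. They were then exposed to 3.1–50 µM for 72 h at 37 °C in 5% CO2, and amastigotes were counted after Giemsa staining. Triplicates in two determinations; nonlinear regression.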

Series [14] in a line: Selectivity index, ratio of IC50 for African green monkey Vero cells to IC50 for Trypanosoma cruzi MHOM/Pe/2011/Arequipa; DTU 5 trypomastigote forms. The series is classed as toxicity. The following applies: read-out: Selectivity Index. The procedure, abridged:
(§5)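 Bloodstream trypomastigotes were taken from BALB/c mice by cardiac puncture and diluted in RPMI with 10% FBS at 2 × 10^6/mL. They were incubated with 3.1–50.0 µM for 24 h at 37 °C in 5% CO2 and counted in a Neubauer chamber. Triplicate, at least three experiments; nonlinear regression.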

Series [15] in a line: Selectivity index, ratio of IC50 for African green monkey Vero cells to IC50 for Trypanosoma cruzi IRHOD/CO/2008/SN3;DTU 1 amastigote forms. Type of series: toxicity. The following applies: read-out: Selectivity Index. The procedure, abridged: as §4
Series [16] in a line: Selectivity index, ratio of IC50 for African green monkey Vero cells to IC50 for Trypanosoma cruzi IRHOD/CO/2008/SN3;DTU 1 trypomastigote forms. The following applies: read-out: Selectivity Index. Type of series: toxicity. The procedure, abridged:
as §5

The nature of series [17]: Selectivity index, ratio of IC50 for African green monkey Vero cells to IC50 for Trypanosoma cruzi TINF/CH/1956/Tulahuen;DTU 6 amastigote forms. The series is classed as toxicity. As to conditions: read-out: Selectivity Index. The procedure, abridged:
as §4

Series [18] can be described thus: Selectivity index, ratio of IC50 for African green monkey Vero cells to IC50 for Trypanosoma cruzi TINF/CH/1956/Tulahuen;DTU 6 trypomastigote forms. Type of series: toxicity. As to conditions: read-out: Selectivity Index. The procedure, abridged: as §5
The subject of series [19] is Trypanosoma cruzi. Nature of the series: Trypanocidal activity against Trypanosoma cruzi trypomastigote form infected in African green monkey Vero cells measured after 48 hrs by resazurin dye based assay. The series is classed as functional, organism-based. In general terms: The colour change of resazurin is a common sign of viable cells or microbes.
Series [20] deals with Trypanosoma cruzi. Nature of the series: Trypanocidal activity against Trypanosoma cruzi TINF/CH/1956/Tulahuen;DTU 6 trypomastigote forms infected in BALB/c albino mouse measured after 24 hrs by Neubauer chamber method. The following applies: TINF/CH/1956/Tulahuen;DTU 6, 24 h.

pIC50: −log10 of the molar value.

The term pIC50 denotes the IC50 on a negative log10 scale, so that one unit is a factor of ten. Regarding `COc1ccc(C(=O)CCNc2ccc(Cl)cc2)cc1`, the pIC50 in the series on Vero was 3.84; in the series with Trypanosoma cruzi [1] it was 4.79; with Trypanosoma cruzi [2], 4.73; in the series on Trypanosoma cruzi [3], 4.42; with Trypanosoma cruzi [7] it was 5.14; in the series on Trypanosoma cruzi [8], 4.89. For the same molecule, the pIC50 in the series with Trypanosoma cruzi [9] is 5.22; with Trypanosoma cruzi [10] it was 4.20; in the series on Trypanosoma cruzi [11] it was 4.58; in the series on Trypanosoma cruzi [19] it was 5.05; in the series with Trypanosoma cruzi [20], 4.85. Further, the selectivity ratio in series [4] was 7.8; in [5], 3.8; in series [6], 8.9; in [13], 19.9; in [14] it was 11.2; in [15], 24.1. For the same molecule, the selectivity ratio amounted to 2.3 in series [16], 5.5 in series [17] and 10.2 in series [18]. Moreover, in the series on Trypanosoma cruzi [12], the Ratio is listed as 28%.
On to `O=C(CCN1CCN(c2ccc([N+](=O)[O-])cc2)CC1)c1ccc(O)cc1`, for which the pIC50 in the series on Vero is 4.46; with Trypanosoma cruzi [1] it was 4.37; in the series on Trypanosoma cruzi [2], 4.61; with Trypanosoma cruzi [3] it was 4.89. For the same molecule, the selectivity ratio in series [4] came out at 1.4; in series [5], 2.7; in series [6] it was 0.8.
As for `O=C(CCN1CCN(c2ccc(F)cc2)CC1)c1ccc(O)cc1`, the pIC50 with Vero is 4.30; in the series with Trypanosoma cruzi [1], 4.89; in the series on Trypanosoma cruzi [2] it was 4.61; in the series with Trypanosoma cruzi [3], 5.00. Also, the figures for the selectivity ratio in [4], in series [5] and in [6] were 2.1, 5 and 3.9, respectively.
Take `COc1ccc(C(=O)CCNCCc2ccc(F)cc2)cc1`: the pIC50 with Vero is 4.18; with Trypanosoma cruzi [1] it was 4.69; with Trypanosoma cruzi [2], 4.45; in the series on Trypanosoma cruzi [3], 4.77. Besides, the selectivity ratio in series [4] is 1.9; in series [5], 3.9; in series [6], 3.3.
In the case of `COc1ccc(C(=O)CCNc2ccc(F)cc2)cc1`, the pIC50 is 3.87 in the series with Vero; 4.84 in the series with Trypanosoma cruzi [1]; 4.83 with Trypanosoma cruzi [2]; 4.60 in the series on Trypanosoma cruzi [3]; 5.33 with Trypanosoma cruzi [7]; 5.68 with Trypanosoma cruzi [8]. Besides, the pIC50 in the series with Trypanosoma cruzi [9] was 5.27; in the series on Trypanosoma cruzi [10], 5.47; in the series with Trypanosoma cruzi [11], 5.17; with Trypanosoma cruzi [19] it was 5.15; with Trypanosoma cruzi [20], 5.57. For the same molecule, the selectivity ratio in [4] worked out at 9; in [5] it was 5.2; in series [6], 9.3; in series [13], 27.6; in series [14] it was 64.8; in [15], 24.7. The results for the selectivity ratio in series [16], in series [17] and in series [18] were 39.4, 20.1 and 48.8, respectively. Moreover, the Ratio with Trypanosoma cruzi [12] was found to be 10%.
`COc1ccc(C(=O)CCNCCc2ccc(Cl)cc2)cc1`: the pIC50 with Vero is 4.27; in the series with Trypanosoma cruzi [1], 4.82; in the series on Trypanosoma cruzi [2], 4.29; in the series on Trypanosoma cruzi [3] it was 4.84. The selectivity ratio amounted to 1 in series [4], 3.7 in [5] and 3.5 in series [6].
On to `COc1ccc(C(=O)CCNCCc2ccc(C(F)(F)F)cc2)cc1`, for which the pIC50 with Vero is 4.04; in the series with Trypanosoma cruzi [1] it was 4.88; in the series with Trypanosoma cruzi [2], 4.22; with Trypanosoma cruzi [3], 4.88; with Trypanosoma cruzi [7], 5.04; with Trypanosoma cruzi [8], 5.44. In addition, the negative-log IC50 (pIC50) was 5.35 in the series on Trypanosoma cruzi [9]; 5.26 in the series with Trypanosoma cruzi [10]; 5.48 in the series with Trypanosoma cruzi [11]; 4.86 in the series with Trypanosoma cruzi [19]; 5.46 with Trypanosoma cruzi [20]. Besides, the selectivity ratio came to 1.5 in series [4]; 6.9 in [5]; 6.9 in series [6]; 10 in series [13]; 25 in series [14]; 20.2 in series [15]. The selectivity ratio came to 16.7 in [16], 27.7 in series [17] and 26.1 in series [18]. In addition, the Ratio in the series on Trypanosoma cruzi [12] worked out at 17%.
Consider `COc1ccc(C(=O)CCNc2ccc(C(F)(F)F)cc2)cc1`, for which the pIC50 in the series on Vero is 4.49; in the series with Trypanosoma cruzi [1], 4.61; in the series with Trypanosoma cruzi [2] it was 4.75; in the series on Trypanosoma cruzi [3], 4.12. Besides, the values for the selectivity ratio in [4], in series [5] and in series [6] were 1.8, 0.4 and 1.3, respectively.
